# The list is a sample of the results.
# Apaf1 activ = activators of human Apaf-1 apoptosome. O14727. Apaf-1 apoptosome caspase-3 activation, DEVD-Rh110 fluorescence; stronger effect = lower value. activity change, negative = activation, % at 20 µM. hit rate 0.31% among 330,000. AID 489031;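 active = activity change at or below -40% at 20 µM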
# Target sequence (O14727 whole entry, looked up): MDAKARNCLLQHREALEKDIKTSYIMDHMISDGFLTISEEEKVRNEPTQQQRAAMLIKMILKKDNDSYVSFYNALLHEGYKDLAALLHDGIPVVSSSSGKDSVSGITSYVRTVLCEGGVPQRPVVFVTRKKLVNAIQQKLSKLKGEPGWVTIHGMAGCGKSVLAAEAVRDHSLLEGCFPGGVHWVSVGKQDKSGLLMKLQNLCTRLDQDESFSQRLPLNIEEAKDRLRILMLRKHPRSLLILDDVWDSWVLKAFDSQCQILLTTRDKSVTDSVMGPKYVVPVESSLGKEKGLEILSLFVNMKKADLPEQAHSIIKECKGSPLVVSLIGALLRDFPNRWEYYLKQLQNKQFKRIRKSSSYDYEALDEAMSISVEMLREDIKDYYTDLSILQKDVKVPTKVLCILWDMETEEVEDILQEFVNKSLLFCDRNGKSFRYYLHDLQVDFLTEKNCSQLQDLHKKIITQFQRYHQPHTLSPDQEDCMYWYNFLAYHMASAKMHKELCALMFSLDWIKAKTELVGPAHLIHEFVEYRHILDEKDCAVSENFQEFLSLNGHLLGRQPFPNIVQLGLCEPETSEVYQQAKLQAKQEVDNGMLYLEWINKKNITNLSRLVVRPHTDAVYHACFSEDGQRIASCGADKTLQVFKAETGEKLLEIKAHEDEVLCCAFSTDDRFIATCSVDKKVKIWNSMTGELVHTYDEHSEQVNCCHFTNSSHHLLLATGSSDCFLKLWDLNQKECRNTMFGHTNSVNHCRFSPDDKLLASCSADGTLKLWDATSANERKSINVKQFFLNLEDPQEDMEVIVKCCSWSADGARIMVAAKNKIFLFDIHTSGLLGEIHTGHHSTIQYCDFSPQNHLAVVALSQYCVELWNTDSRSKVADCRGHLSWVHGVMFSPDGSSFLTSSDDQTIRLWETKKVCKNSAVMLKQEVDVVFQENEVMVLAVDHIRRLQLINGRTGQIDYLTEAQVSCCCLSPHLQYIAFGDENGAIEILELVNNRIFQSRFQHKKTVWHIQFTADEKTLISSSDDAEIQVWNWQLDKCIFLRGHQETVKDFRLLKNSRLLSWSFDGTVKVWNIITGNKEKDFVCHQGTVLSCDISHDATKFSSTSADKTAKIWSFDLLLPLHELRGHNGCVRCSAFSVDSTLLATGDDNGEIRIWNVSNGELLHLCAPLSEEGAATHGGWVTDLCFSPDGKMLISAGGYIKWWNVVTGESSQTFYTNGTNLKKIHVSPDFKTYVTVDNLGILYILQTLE
#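 system = biochemical Apaf-1 apoptosome reconstitution | buffer or medium = 20 mM HEPES pH 7.5 with CHAPS, BSA | also added = dATP and cytochrome c as apoptosome triggers, (Z-DEVD)2-Rh110 substrate | incubation = 30 min compound preincubation and 50 min reaction, both room temperature | measured by = fluorescence, 540 nm emission, 480 nm excitation | read-out basis = Caspase-3 cleavage activity downstream of Apaf-1 activation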
# Rh110 interf act = interferes with Rh110 fluorescence, flagging false Apaf-1 activators; shares compounds with Apaf1 activ; Rh110 fluorescence interference, quenched caspase reaction, Ex480/Em540; fluorescence interference (activity change), % at 20 µM, hits read low; 980 tested, under 10 active; AID 504616;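 active = mean activity change at or below -40% when tested at 20 µM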
# Apaf-1 act conf = Apaf-1 (human) activation, single-dose confirmed; shares compounds with Apaf1 activ; reconstituted apoptosome caspase-3 activity, DEVD-Rh110 fluorescence; stronger effect = lower value; activity change, negative = activation, % at 20 µM; hit rate 5% among 980; AID 504617;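 active = mean activity change at or below -40%, meaning activation of 40% or more, at 20 µM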
# Apaf1 act interf = counter-screen for Apaf-1 activators: fluorescence interference, dose response. EC50, µM. AID 588592. shares compounds with Apaf1 activ. 55 tested, under 10 active. fluorescence interference counterscreen, Apaf-1 activator assay; call rule not given here
# Numbers stand for hits; 0 = inactive; - = no result shown.
SMILES,Apaf1 activ,Rh110 interf act,Apaf-1 act conf,others
O=C(c1ccco1)[C@@H]1[C@@H]2C(=O)N(c3ccc(F)cc3)C(=O)[C@@H]2C2c3ccccc3C=CN21 (stereo partly specified),0,-,-,
Cc1ccc(C)c(NC(=S)NC(NC(=O)OCc2ccccc2)C(Cl)(Cl)Cl)c1 (stereo unspecified),-41.5,0,0,
CSc1cccc(NC(=O)c2cccc3cccnc23)c1,-73,0,0,
O[C@@H](c1cc(C(F)(F)F)nc2c(C(F)(F)F)cccc12)[C@H]1CCCCN1,0,-,-,
CC(OC(=O)c1cc(O)c2ccccc2c1O)C(=O)Nc1ccc(C(N)=O)cc1 (stereo unspecified),0,-,-,
CCOc1cc(C(c2c(C)[nH][nH]c2=O)c2c(C)[nH][nH]c2=O)ccc1OS(=O)(=O)c1ccc(C)cc1,0,-,-,
CCNC(=S)SCCOc1ccc(C)cc1,-127,0,0,
CN(CCO)c1cc(Sc2nc3ccccc3s2)c2nonc2c1[N+](=O)[O-],0,-,-,
NNc1nc2c(Cl)c(Cl)ccc2s1,-59,0,0,
C#CCOCCOCCOCCNc1nc(N2CCN(C(=O)CCCCCCCCCCNC(=O)[C@@H](CCC(=O)O)n3cc(CCCCCN)nn3)CC2)nc(N2CCN(C(=O)CCCCCCCCCCNC(=O)[C@H](CO)n3cc(CCCCCN)nn3)CC2)n1,0,-,-,
Nc1ccc2nc3c(c(Cl)c2c1)CCCC3,0,-,-,
CCn1cc(CN2CCC(n3nccc3NC(=O)Cc3ccccc3)CC2)cn1,-53.4,0,0,
CCCCC[n+]1ccn(C2=C([O-])c3ccccc3C(=O)/C2=N\S(=O)(=O)c2ccc(Cl)cc2)c1,0,-,-,
COc1cc(C(=O)NC(C)c2ccc(-n3ccnc3)cc2)cc(OC)c1C (stereo unspecified),0,-,-,
COc1ccc(-c2cnc(OC(C)(C)C)nc2OC(C)(C)C)cc1OC,-264.5,0,0,
C(=Nc1cccc2c(N=Cc3ccco3)cccc12)c1ccco1,0,-,-,
COCC(C)N1C(=O)Cc2c1nc(N)c1c(N)nc(N3CCN(c4ccccc4F)CC3)c(C#N)c21 (stereo unspecified),0,-,-,
CN(C)CCCNc1cc(C(C)(C)C)nc2c(-c3ccc(Cl)cc3)cnn12,0,-,-,
CCN(CC)c1ccc(/C=N/N2CCN(Cc3ccccc3)CC2)c(O)c1,-50.1,0,0,
O=C(Nc1nnc(S(=O)(=O)N2CCOCC2)s1)c1ccccc1Br,-95,0,0,
O=C1c2ccccc2-c2nnc(-c3ccc(F)cc3)cc21,0,-,-,
S=C1NCCc2ccc(Cl)cc2C1c1ccccc1Cl (stereo unspecified),-513.6,0,0,
Cc1[nH]c2ccc(CNS(=O)(=O)c3ccc(S(=O)(=O)N4CCOCC4)cc3)cc2c1C,-48,0,0,
COC(=O)CCC(=O)OC1(C)C(=O)C2=CN(CCN3CCOCC3)C(c3ccc(OC)cc3)=CC2=C(Br)C1=O (stereo unspecified),0,-,-,
CCN(c1ccccc1)c1cc2ccccc2c(=O)[nH]1,0,-,-,
SMILES,Apaf1 activ,Rh110 interf act,Apaf-1 act conf,others
Cc1cc(C)cc(Oc2coc3cc(OC(=O)c4cccs4)ccc3c2=O)c1,-560,0,0,
COC1=CC(=O)c2ccccc2C1=O,0,-,-,
COc1ccc(-c2cc(C(=O)N3CCN(C(c4ccccc4)c4ccccc4)CC3)no2)cc1OC,-159.3,0,0,
COc1nc(N/N=C/c2ccc(-c3ccccc3[N+](=O)[O-])o2)nc(N2CCOCC2)n1,0,-,-,
OC(c1ccccc1)c1cccnc1 (stereo unspecified),-54.0,0,0,
O=C(CCCC(=O)OCC(Cl)=C(Cl)Cl)Nc1ccccc1F,-61,0,0,
CCn1nc(C(=O)Nc2ccccc2C)c(Cl)c1Cl,-137.0,0,0,
C#CCOCCOCCOCCNc1nc(N2CCN(C(=O)CCCCCCCCCCNC(=O)[C@H](CCC(=O)O)n3cc(CCCCCN)nn3)CC2)nc(N2CCN(C(=O)CCCCCCCCCCNC(=O)[C@@H]([C@H](C)O)n3cc(C)nn3)CC2)n1,0,-,-,
Cc1ccc(-n2nc(C)c3c2OC(N)=C(C#N)C3c2ccoc2)cc1 (stereo unspecified),0,-,-,
CC(=O)c1ccc(NC(=S)Nc2cccc3cnccc23)cc1,0,-,-,
COc1ccnc(Oc2ccc(F)cc2)c1C#N,-47,0,0,
CC[C@@H](C)[C@@H]1CN([C@@H](CN2CCC[C@H]2CN2C(N)=NC[C@H]2C(C)C)C(C)C)C(=N)N1CCc1ccc(Cl)c(Cl)c1,0,-,-,
CC1=NN(c2ccc(S(=O)(=O)O)cc2Cl)C(=O)C1,0,-,-,
NC(N)=N/N=C/c1ccc(OCc2ccccc2)c(OCc2ccccc2)c1,0,-,-,
CCOC(=O)C1CCN(C(=O)Nc2ccc3nc(-c4ccco4)c(-c4ccco4)nc3c2)CC1,0,-,-,
Nc1ccc2cn[nH]c2c1,0,-,-,
O=C1CC(=Nc2ccccc2)NN1c1ccccc1,0,-,-,
CN1C(C(=O)NCC2CC2)CC2Cn3c(nc4cc5ccccc5cc43)C21 (stereo unspecified),0,-,-,
C#CCOCCOCCOCCNc1nc(N2CCN(C(=O)[C@H](Cc3ccc(O)cc3)n3cc([C@@H](N)C(C)CC)nn3)CC2)nc(N2CCN(C(=O)[C@H](Cc3cc4ccccc4[nH]3)n3cc([C@@H](N)Cc4ccc(O)cc4)nn3)CC2)n1 (stereo partly specified),0,-,-,
COc1cc(OC)c2c(-c3ccccc3)cc(=O)oc2c1C(CCN1CCCC(C)C1)c1ccc2c(c1)OCO2 (stereo unspecified),0,-,-,
CCOc1ccc(NC(=S)Nc2cccc3ccccc23)cc1,0,-,-,
CC(=O)c1ccc(NC(=O)c2cnsn2)cc1,-410,0,0,
COc1cccc(C(=O)NN2C(=S)N(c3ccccc3)C(=O)C2CC(N)=O)c1 (stereo unspecified),-83,0,0,
Cc1cc(NC(=O)CCCn2nc([N+](=O)[O-])c(Br)c2C)no1,0,-,-,
COc1ccc(CC(=O)N(C)CC(=O)Nc2ccccc2C(F)(F)F)cc1S(=O)(=O)N1CCOCC1,0,-,-,
SMILES,Apaf1 activ,Rh110 interf act,Apaf-1 act conf,others
C[C@H](CO)N1C[C@H](C)[C@@H](CN(C)Cc2ccc(Cl)c(Cl)c2)Oc2c(NC(=O)Cc3ccccc3)cccc2C1=O,0,-,-,
O=C(Cc1cc(=O)[nH][nH]1)N/N=C/c1cccc(Cl)c1Cl,0,-,-,
Cc1cccc(N(C(=O)Cn2nnc3ccccc32)C(C(=O)NCc2ccco2)c2ccncc2)c1 (stereo unspecified),-46.8,0,0,
O=C(OCC(=O)N1CCCCC1)c1n[nH]c(=O)c2ccccc12,-572,0,0,
Cc1ccc(SCc2cc(-c3ccc(Cl)cc3)no2)cc1,0,-,-,
COc1ccc2nc3ccccc3nc2c1N,0,-,-,
CCOc1cc(/C=C2\C(=O)N(c3nc(-c4ccc(Br)cc4)cs3)N=C2c2ccccc2)ccc1O,0,-,-,
CCN(CC(=O)Nc1ccccc1OC)C(=O)c1ccccc1Sc1ccccc1C#N,0,-,-,
COc1ccccc1/C=C1/C(=O)N(c2ccccc2)N=C1C,0,-,-,
COc1cc([N+](=O)[O-])ccc1NC(=O)COC(=O)c1ccc(NC(N)=O)cc1,-44,0,-43,Apaf1 act interf=0

# Bioassay records as filed in PubChem BioAssay.
